The results in this text go back to ChEMBL document CHEMBL1155443, “Synthesis and evaluation of alpha-halogenated analogues of 3-(acetylhydroxyamino)propylphosphonic acid (FR900098) as antimalarials” (J Med Chem, 2010).

Activity calls are given as the source filed them. The rule behind the calls is not given here. Bounds are passed on as bounds.

The term IC50 denotes the point on the concentration scale where inhibition reaches its midpoint. Usually pKa stands for the negative logarithm of the acid dissociation constant. Read a low pKa as a group that gives up its proton readily.

Series [1] deals with Plasmodium falciparum. Kind of series: Antiplasmodial activity against Plasmodium falciparum K1 by micro dilution assay. In kind it is functional, organism-based. The gist of the method: (§1)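 Intraerythrocytic P. falciparum, strains GHA and K1, in a microdilution assay; tested in duplicate.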
For series [2], the system named is Plasmodium falciparum. Kind of series: Ratio of fosmidomycin IC50 to compound IC50 for Plasmodium falciparum K1. In kind it is functional.
The subject of series [3] is Plasmodium falciparum. Briefly: Antiplasmodial activity against Plasmodium falciparum Ghana by micro dilution assay. In kind it is functional, organism-based. The method in brief: as §1
Series [4] is described as follows: Dissociation constant, pKa by NMR titration assay. In kind it is physicochemical. The gist of the method: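 The ³¹P NMR chemical shift was recorded across a range of pH values and plotted against pH. Each pKa was taken as the pH at the inflection point of the titration curve, with the second pKa the value of interest.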
Series [5] relates to Plasmodium berghei. Briefly: Antiplasmodial activity against Plasmodium berghei ANKA infected in mice (Mus musculus) assessed as mice (Mus musculus) survival at 50 mg/kg, intraperitoneal for 5 consecutive days measured on day 7 post parasitic infection. In kind it is functional, organism-based. Also noted: dose 50 mg/kg. The gist of the method:
(§2)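 P. berghei (GFP ANKA strain) acute mouse model; intraperitoneal dosing for 5 consecutive days (test compounds 50 mg/kg, chloroquine reference 10 mg/kg). Parasitaemia measured by flow cytometry (10 μL blood in 2000 μL PBS) on days 4, 7 and 14 in survivors, expressed as % reduction versus vehicle-treated infected controls. Survivors counted on days 7, 11, 14 and 25; mean survival time calculated.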

The test system of series [6] is Plasmodium berghei. Kind of series: Antiplasmodial activity against Plasmodium berghei ANKA infected in mice (Mus musculus) assessed as mean survival time at 50 mg/kg, intraperitoneal for 5 consecutive days. In kind it is functional. The gist of the method: as §2
Series [7] relates to Plasmodium berghei. Kind of series: Antiplasmodial activity against Plasmodium berghei ANKA infected in mice (Mus musculus) assessed as suppression of parasitaemia at 50 mg/kg, intraperitoneal for 5 consecutive days measured on day 4 post parasitic infection. It is filed as functional. The conditions noted are these: ip, 96 h. The gist of the method: as §2
In series [8] the test system is Plasmodium berghei. Briefly: Antiplasmodial activity against Plasmodium berghei ANKA infected in mice (Mus musculus) assessed as mice (Mus musculus) survival at 10 mg/kg, intraperitoneal for 5 consecutive days measured on day 14 post parasitic infection. It is filed as functional, organism-based. Also noted: dose 10 mg/kg. The method in brief: (§3)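 P. berghei GFP ANKA acute mouse model. Drug was given intraperitoneally once daily for 5 consecutive days, alongside vehicle-treated infected controls. Mice were watched for clinical and adverse signs and euthanized for welfare if signs became very severe. Surviving animals were counted per group on days 7, 11, 14 and 25, and mean survival time was calculated.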

Series [9] deals with Plasmodium berghei. Briefly: Antiplasmodial activity against Plasmodium berghei ANKA infected in mice (Mus musculus) assessed as mice (Mus musculus) survival at 10 mg/kg, intraperitoneal for 5 consecutive days measured on day 11 post parasitic infection. It is filed as functional, organism-based. Also noted: dose 10 mg/kg. The method in brief:
as §3

Series [10] relates to Plasmodium berghei. Kind of series: Antiplasmodial activity against Plasmodium berghei ANKA infected in mice (Mus musculus) assessed as mean survival time at 10 mg/kg, intraperitoneal for 5 consecutive days. It is filed as functional. The gist of the method:
as §2

Series [11] deals with Plasmodium berghei. Kind of series: Antiplasmodial activity against Plasmodium berghei ANKA infected in mice (Mus musculus) assessed as mice (Mus musculus) survival at 10 mg/kg, intraperitoneal for 5 consecutive days measured on day 7 post parasitic infection. In kind it is functional, organism-based. Also noted: dose 10 mg/kg. The gist of the method:
as §3

Series [12] relates to Plasmodium berghei. Kind of series: Antiplasmodial activity against Plasmodium berghei ANKA infected in mice (Mus musculus) assessed as suppression of parasitaemia at 10 mg/kg, intraperitoneal for 5 consecutive days measured on day 4 post parasitic infection. The following applies: ip, 96 h, read-out: INH.
Series [13] has as its system Plasmodium berghei. Briefly: Antiplasmodial activity against Plasmodium berghei ANKA infected in mice (Mus musculus) assessed as mice (Mus musculus) survival at 50 mg/kg, intraperitoneal for 5 consecutive days measured on day 14 post parasitic infection. In kind it is functional, organism-based. Also noted: dose 50 mg/kg. The method in brief:
as §3

Series [14] has as its system Plasmodium berghei. Briefly: Antiplasmodial activity against Plasmodium berghei ANKA infected in mice (Mus musculus) assessed as mice (Mus musculus) survival at 50 mg/kg, intraperitoneal for 5 consecutive days measured on day 25 post parasitic infection. In kind it is functional, organism-based. Also noted: dose 50 mg/kg. The method in brief: as §2
In series [15] the test system is Plasmodium berghei. Kind of series: Antiplasmodial activity against Plasmodium berghei ANKA infected in mice (Mus musculus) assessed as mice (Mus musculus) survival at 50 mg/kg, intraperitoneal for 5 consecutive days measured on day 11 post parasitic infection. In kind it is functional, organism-based. Also noted: dose 50 mg/kg. The gist of the method:
as §3

The subject of series [16] is Plasmodium berghei. Kind of series: Antiplasmodial activity against Plasmodium berghei ANKA infected in mice (Mus musculus) assessed as suppression of parasitaemia at 50 mg/kg, intraperitoneal for 5 consecutive days measured on day 14 post parasitic infection. In kind it is functional. The conditions noted are these: ip, 336 h. The method in brief: as §2
The subject of series [17] is Plasmodium berghei. Briefly: Antiplasmodial activity against Plasmodium berghei ANKA infected in mice (Mus musculus) assessed as suppression of parasitaemia at 50 mg/kg, intraperitoneal for 5 consecutive days measured on day 7 post parasitic infection. In kind it is functional. The conditions noted are these: ip, 168 h. The gist of the method:
as §2

For `CC(=O)N(O)CCC(Cl)P(=O)(O)O.N.N` (racemic), the figures for the half-inhibitory concentration (IC50) with Plasmodium falciparum [1] and in the series with Plasmodium falciparum [3] were 300 nM and 820 nM, respectively. Also, in the series with Plasmodium falciparum [2], the “Ratio IC50” value is given as 5. Moreover, the pKa in series [4] is no more than 6.

`O=CN(O)CCCP(=O)(O)O` [FOSMIDOMYCIN]: the IC50 in the series with Plasmodium falciparum [1] amounted to 1730 nM. For the same compound, the result in the series on Plasmodium berghei [5] was Active. Also, the MST in the series with Plasmodium berghei [6] came out at 11.5 days. The inhibition in vivo at 50 mg/kg in the series with Plasmodium berghei [7] was 82%.

For `CCN(CC)CCCC(C)Nc1ccnc2cc(Cl)ccc12` (stereo not drawn) [CHLOROQUINE], the result in the series with Plasmodium berghei [8], in the series with Plasmodium berghei [9] and in the series with Plasmodium berghei [11] was Active. In addition, the MST with Plasmodium berghei [10] amounted to 20.7 days. Further, the inhibition in vivo at 10 mg/kg in the series with Plasmodium berghei [12] amounted to 100%.

Turning to `O=CN(O)CCC(c1ccc(Cl)c(Cl)c1)P(=O)(O)O` (stereo not drawn), the concentration for half-maximal inhibition (IC50) with Plasmodium falciparum [1] came out at 160 nM; with Plasmodium falciparum [3] it was 600 nM. The outcome with Plasmodium berghei [13], with Plasmodium berghei [14] and with Plasmodium berghei [15] was inactive. For the same compound, the MST in the series with Plasmodium berghei [6] worked out at 7 days. Besides, in the series on Plasmodium berghei [7], the inhibition in vivo at 50 mg/kg came to 46%.

Turning to `CC(=O)N(O)CCCP(=O)(O)O` [FR-900098], in the series with Plasmodium falciparum [1], the IC50 came out at 420 nM. Besides, the result with Plasmodium berghei [5] was Active. Besides, in the series on Plasmodium berghei [6], the MST turned out to be 10.8 days. The same compound came in with a pKa in [4] of 7.35. The inhibition in vivo at 50 mg/kg with Plasmodium berghei [7] is 93%.

Take `CN(O)C(=O)CCC(F)P(=O)(O)O.N.N` (racemic): the figures for the inhibition in vivo at 50 mg/kg in the series on Plasmodium berghei [16], with Plasmodium berghei [17] and with Plasmodium berghei [7] were 41%, 42% and 85%, respectively. Further, the IC50 in the series with Plasmodium falciparum [1] was 310 nM; with Plasmodium falciparum [3], 730 nM. Further, the “Ratio IC50” value in the series with Plasmodium falciparum [2] is listed as 5. Further, the result with Plasmodium berghei [14] was inactive. In addition, the MST with Plasmodium berghei [6] is 11.7 days.

Turning to `CC(=O)N(O)CCC(F)P(=O)(O)O.N.N` (racemic), the values for the inhibition in vivo at 50 mg/kg with Plasmodium berghei [16], in the series on Plasmodium berghei [17] and in the series with Plasmodium berghei [7] were 32%, 62% and 88%, respectively. In addition, the IC50 was found to be 290 nM in the series on Plasmodium falciparum [1] and 700 nM in the series with Plasmodium falciparum [3]. In addition, in the series on Plasmodium falciparum [2], the “Ratio IC50” value was 5. Further, the outcome in the series with Plasmodium berghei [5] was Active. The result with Plasmodium berghei [14] was inactive. Besides, in the series with Plasmodium berghei [6], the MST worked out at 15.8 days. Moreover, the pKa in [4] is no more than 6.
